Measurements from ChEMBL document CHEMBL4725359, “Development of Potent PfCLK3 Inhibitors Based on TCMDC-135051 as a New Class of Antimalarials” (J Med Chem, 2020).
The source made the active and inactive calls. The rule behind the calls is not given here.

Key:
[1] = system: Plasmodium falciparum; assay: Antimalarial activity against chloroquine-sensitive synchronized ring stage of Plasmodium falciparum 3D7 incubated for 48 to 52 hrs by SYBR green 1 dye based assay; type: functional, organism-based
[2] = system: Plasmodium falciparum; assay: Antimalarial activity against Plasmodium falciparum isolate GB0087 assessed as reduction in parasitemia at 1 to 10 times EC50 supplemented with fresh medium containing compounds every 24 hrs for 72 hrs relative to control; type: functional; set-up: scale not given: the % may be the effect or the level left
Summary of the method: (§1)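 Parasite reduction ratio setup: cryopreserved clinical isolates thawed and cultured at least one cycle (~48 h ± 2); new rings 0–3 h post-invasion taken as t = 0. […] 24 h arm: drug removed by two washes; 48 and 72 h arms: fresh drug every 24 h.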

[3] = system: Plasmodium falciparum; assay: Antimalarial activity against Plasmodium falciparum isolate GB0026 assessed as reduction in parasitemia at 10 times EC50 measured after 72 hrs; type: functional, organism-based; summary of the method: as §1
[4] = system: Plasmodium falciparum; assay: Antimalarial activity against Plasmodium falciparum isolate GB0048 assessed as reduction in parasitemia at 1 to 10 times EC50 supplemented with fresh medium containing compounds every 24 hrs for 72 hrs relative to control; type: functional; set-up: scale not given: the % may be the effect or the level left; summary of the method: as §1
[5] = system: Plasmodium falciparum; assay: Antimalarial activity against Plasmodium falciparum isolate GB0006 assessed as reduction in parasitemia at 1 to 10 times EC50 supplemented with fresh medium containing compounds every 24 hrs for 72 hrs relative to control; type: functional; set-up: scale not given: the % may be the effect or the level left; summary of the method: as §1
[6] = system: Plasmodium falciparum; assay: Antimalarial activity against Plasmodium falciparum isolate GB002 assessed as reduction in parasitemia at 10 times EC50 measured after 72 hrs; type: functional, organism-based; summary of the method: as §1
[7] = system: Plasmodium falciparum; assay: Antimalarial activity against Plasmodium falciparum isolate GB0021 assessed as reduction in parasitemia at 1 to 10 times EC50 supplemented with fresh medium containing compounds every 24 hrs for 72 hrs relative to control; type: functional; set-up: scale not given: the % may be the effect or the level left; summary of the method: as §1
[8] = system: Plasmodium falciparum; assay: Antimalarial activity against Plasmodium falciparum isolate GB0020 assessed as reduction in parasitemia at 1 to 10 times EC50 measured after 24 hrs relative to control; type: functional; set-up: scale not given: the % may be the effect or the level left; summary of the method: as §1
[9] = system: Plasmodium falciparum; assay: Antimalarial activity against Plasmodium falciparum isolate GB0026 assessed as reduction in parasitemia at 1 to 10 times EC50 measured after 24 hrs relative to control; type: functional; set-up: scale not given: the % may be the effect or the level left; summary of the method: as §1
[10] = system: Plasmodium falciparum; assay: Antimalarial activity against Plasmodium falciparum isolate GB0020 assessed as reduction in parasitemia at 10 times EC50 measured after 72 hrs; type: functional, organism-based; summary of the method: as §1
[11] = system: Plasmodium falciparum; assay: Antimalarial activity against Plasmodium falciparum isolate GB0071 assessed as reduction in parasitemia at 1 to 10 times EC50 supplemented with fresh medium containing compounds every 24 hrs for 72 hrs relative to control; type: functional; set-up: scale not given: the % may be the effect or the level left; summary of the method: as §1
[12] = system: Plasmodium falciparum; assay: Antimalarial activity against Plasmodium falciparum isolate GB002 assessed as reduction in parasitemia at 1 to 10 times EC50 measured after 24 hrs relative to control; type: functional; set-up: scale not given: the % may be the effect or the level left; summary of the method: as §1
[13] = Inhibition of recombinant full-length Plasmodium falciparum 3D7 CLK3 using ULight-labelled CFFKNIVTPRTPPPSQGK as substrate measured after 1 hr by TR-FRET assay
Summary of the method: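 Peptide substrate plus cold ATP with serially diluted inhibitor, 37 °C for 1 h. Stopped with 30 mM EDTA and Eu-anti-phospho antibody (3 nM), 1 h RT, read 665 nm emission. Normalised to no-kinase/no-inhibitor wells; three independent experiments in triplicate, mean ± SEM.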

[14] = Distribution coefficient, log D of the compound at pH 7.4 by HPLC method; type: physicochemical; conditions: octanol/water
[15] = system: Plasmodium falciparum; assay: Antimalarial activity against Plasmodium falciparum isolate GB0020 assessed as reduction in parasitemia at 1 to 10 times EC50 supplemented with fresh medium containing compounds every 24 hrs for 72 hrs relative to control; type: functional, organism-based; summary of the method: as §1
[16] = system: Plasmodium falciparum; assay: Antimalarial activity against Plasmodium falciparum isolate GB002 assessed as reduction in parasitemia at 1 to 10 times EC50 supplemented with fresh medium containing compounds every 24 hrs for 72 hrs relative to control; type: functional, organism-based; summary of the method: as §1
[17] = system: Plasmodium falciparum; assay: Antimalarial activity against Plasmodium falciparum isolate GB0004 assessed as reduction in parasitemia at 1 to 10 times EC50 supplemented with fresh medium containing compounds every 24 hrs for 72 hrs relative to control; type: functional; summary of the method: as §1
[18] = system: Plasmodium falciparum; assay: Antimalarial activity against Plasmodium falciparum isolate GB0026 assessed as reduction in parasitemia at 1 to 10 times EC50 supplemented with fresh medium containing compounds every 24 hrs for 72 hrs relative to control; type: functional, organism-based; summary of the method: as §1

Compound: CCc1nc(N)nc(N)c1-c1ccc(Cl)cc1 [PYRIMETHAMINE]
- EC50 ([1]; read-out: EC50): 18 nM
- Activity [2]: >=70%
- Activity [3]: inactive
- Activity [4]: >=70%
- Activity [5]: >=70%
- Activity [6]: inactive
- Activity [7]: >=70%
- Activity [8]: 45%
- Activity [9]: 36%
- Activity [10]: inactive
- Activity [11]: >=70%
- Activity [12]: 64%

Compound: CCN(CC)Cc1ccc(OC)c(-c2cc3c(-c4ccc(C(=O)O)cc4)ccnc3[nH]2)c1
- EC50 ([1]; read-out: EC50): 3270 nM
- IC50 [13]: 34 nM
- pIC50 [13]: 7.5
- logD [14]: 0.65

Compound: COc1ccc(CN2CCOCC2)cc1-c1cc2c(-c3ccc(C(=O)O)c(C(C)C)c3)ccnc2[nH]1
- IC50 [13]: 9 nM
- pIC50 [13]: 8

Compound: COc1ccc(CN2CCCC2)cc1-c1cc2c(-c3ccc(C(=O)O)c(C(C)C)c3)ccnc2[nH]1
- EC50 ([1]; read-out: EC50): 382 nM
- IC50 [13]: 38 nM
- pIC50 [13]: 7.4
- logD [14]: 2.43

Compound: CCN(CC)Cc1ccc(OC)c(-c2cc3c(-c4ccc(C(C)C)c(C(=O)O)c4)ccnc3[nH]2)c1
- IC50 [13]: 1380 nM
- pIC50 [13]: 4.9

Compound: CCN(CC)Cc1cccc(-c2cc3c(-c4ccc(C(=O)O)c(C(C)C)c4)ccnc3[nH]2)c1
- EC50 ([1]; read-out: EC50): 309 nM
- IC50 [13]: 25 nM
- pIC50 [13]: 7.6
- logD [14]: 0.8

Compound: COc1ccc(CN(C)C)cc1-c1cc2c(-c3ccc(C(=O)O)c(C(C)C)c3)ccnc2[nH]1
- EC50 ([1]; read-out: EC50): 457 nM
- IC50 [13]: 29 nM
- pIC50 [13]: 7.5
- logD [14]: 0.85

Compound: CCN(CC)Cc1ccc(O)c(-c2cc3c(-c4ccc(C(=O)O)c(C(C)C)c4)ccnc3[nH]2)c1
- EC50 ([1]; read-out: EC50): 3530 nM
- IC50 [13]: 22 nM
- pIC50 [13]: 7.7
- logD [14]: 0.59

Compound: CCN(CC)Cc1cccc(-c2cc3c(-c4ccc(C(=O)O)c(C(C)C)c4)ccnc3[nH]2)c1OC
- EC50 ([1]; read-out: EC50): 3170 nM
- EC50 ([1]; read-out: pEC50 (converted)): 2510 nM
- IC50 [13]: 17 nM
- pIC50 [13]: 7.7
- logD [14]: 0.74

Compound: CCN(CC)Cc1ccc(OC)c(-c2cc3c(-c4ccc(C(=O)O)c(C(C)C)c4)ccnc3[nH]2)c1
- Activity [2]: Active
- IC50 [13]: 40 nM
- pIC50 [13]: 7.4
- Activity [4]: Active
- Activity [15]: Active
- Activity [5]: Active
- logD [14]: 0.93
- Activity [16]: Active
- Activity [7]: Active
- Activity [17]: Active
- Activity [18]: Active
- Activity [11]: Active

Compound: CCN(CC)Cc1ccc(OC)c(-c2cc3c(-c4ccc(C(=O)O)c(C)c4)ccnc3[nH]2)c1
- EC50 ([1]; read-out: EC50): 1180 nM
- EC50 ([1]; read-out: pEC50 (converted)): 2510 nM
- IC50 [13]: 24 nM
- pIC50 [13]: 7.6
- logD [14]: 0.66

Compound: CCOC(=O)c1ccc(-c2ccnc3[nH]c(-c4cc(CN(CC)CC)ccc4OC)cc23)cc1C(C)C
- IC50 [13]: 390 nM
- pIC50 [13]: 6.4
- logD [14]: 2.45

Compound: COc1ccc(CN)cc1-c1cc2c(-c3ccc(C(=O)O)c(C(C)C)c3)ccnc2[nH]1
- EC50 ([1]; read-out: EC50): 2800 nM
- EC50 ([1]; read-out: pEC50 (converted)): 2510 nM
- IC50 [13]: 76 nM
- pIC50 [13]: 7.1
- logD [14]: 0.61

Compound: COc1ccccc1-c1cc2c(-c3ccc(C(=O)O)c(C(C)C)c3)ccnc2[nH]1
- EC50 ([1]; read-out: EC50): 1460 nM
- EC50 ([1]; read-out: pEC50 (converted)): 1580 nM
- IC50 [13]: 79 nM
- pIC50 [13]: 7.1
- logD [14]: 2.45

Compound: CCN(CC)Cc1ccc(OC)c(-c2cc3c(-c4ccc(-c5nnn[nH]5)c(C(C)C)c4)ccnc3[nH]2)c1
- IC50 [13]: 19 nM
- pIC50 [13]: 7.7
- logD [14]: 0.93

Compound: CCN(CC)Cc1ccc(OC)c(-c2cc3c(-c4cccc(C(C)C)c4)ccnc3[nH]2)c1
- IC50 [13]: 1300 nM
- pIC50 [13]: 6
- logD [14]: 4.45
